What was measured:
[1] = test system: Human immunodeficiency virus 1; experiment: Antiviral activity against HIV1 with reverse transcriptase Y181I mutation in human CEM cells assessed as protection against virus-induced cytopathicity; format: functional, organism-based; conditions: Human immunodeficiency virus 1, CCRF-CEM
In short: (§1)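 CEM cells (~3 × 10⁵ cells/mL) were infected with ~100 CCID₅₀ virus per mL and seeded with serial compound dilutions. After 4 days at 37 °C, syncytium (giant cell) formation was scored microscopically. EC₅₀ is the concentration giving 50% protection against virus cytopathicity.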

[2] = test system: Human immunodeficiency virus 1; experiment: Antiviral activity against HIV1 with reverse transcriptase K103N mutation in human CEM cells assessed as protection against virus-induced cytopathicity; format: functional, organism-based; conditions: Human immunodeficiency virus 1, CCRF-CEM; in short: as §1
[3] = test system: Human immunodeficiency virus 1; experiment: Antiviral activity against HIV1 with reverse transcriptase Y188L mutation in human CEM cells assessed as protection against virus-induced cytopathicity; format: functional, organism-based; conditions: Human immunodeficiency virus 1, CCRF-CEM; in short: as §1
[4] = test system: Human immunodeficiency virus 1; experiment: Antiviral activity against HIV1 with reverse transcriptase L100I mutation in human CEM cells assessed as protection against virus-induced cytopathicity; format: functional, organism-based; conditions: Human immunodeficiency virus 1, CCRF-CEM; in short: as §1
[5] = test system: Human immunodeficiency virus 1; experiment: Antiviral activity against HIV1 with reverse transcriptase Y181C mutation in human CEM cells assessed as protection against virus-induced cytopathicity; format: functional, organism-based; conditions: Human immunodeficiency virus 1, CCRF-CEM; in short: as §1
[6] = test system: Vesicular stomatitis virus; experiment: Antiviral activity against VSV in human HEL cells assessed as protection against virus-induced cytopathicity; format: functional, organism-based
[7] = test system: Human alphaherpesvirus 1; experiment: Antiviral activity against thymidine kinase deficient and acyclovir resistant HSV1 KOS in human HEL cells assessed as protection against virus-induced cytopathicity; format: functional, organism-based; conditions: Human alphaherpesvirus 1, KOS
[8] = test system: L1210; experiment: Antiproliferative activity against mouse L1210 cells after 2 days; format: cell-based; conditions: L1210, 48 h
In short: (§2)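 Cells seeded at 5 × 10⁴ to 7.5 × 10⁴ cells/200 µL with or without serial compound dilutions; incubated at 37 °C for 2 days (L1210) or 3 days (Molt4/C8, CEM). Cell numbers counted with a Coulter counter. CC₅₀ = concentration reducing proliferation by 50% versus untreated controls, read from plots of cell number (% of control) against concentration. Means of at least two independent experiments.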

[9] = test system: Human respirovirus 3; experiment: Antiviral activity against Parainfluenza virus type 3 in african green monkey Vero cells assessed as protection against virus-induced cytopathicity; format: functional, organism-based; conditions: Human respirovirus 3, Vero
In short: (§3)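 Confluent cell monolayers inoculated with 100 CCID₅₀ virus. After 1-2 h adsorption, residual virus removed and cultures incubated with varying compound concentrations. Cytopathicity scored once it reached completion in untreated infected controls. EC₅₀ = dose reducing virus-induced cytopathogenicity by 50%.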

[10] = Antiproliferative activity against human Molt4/C8 cells after 3 days; format: cell-based; conditions: MOLT-4, 72 h; in short: as §2
[11] = target: Human immunodeficiency virus type 1 reverse transcriptase (Human immunodeficiency virus 1, UniProt Q72547); experiment: Inhibition of HIV1 reverse transcriptase p66/p51; conditions: read-out: IC50
[12] = test system: Respiratory syncytial virus; experiment: Antiviral activity against RSV Long in human HeLa cells assessed as protection against virus-induced cytopathicity; format: functional, organism-based; in short: as §3
[13] = target: Human immunodeficiency virus type 1 reverse transcriptase (Human immunodeficiency virus 1, UniProt Q72547, L100I); experiment: Inhibition of HIV1 reverse transcriptase p66/p51 L100I mutant; conditions: read-out: IC50
In short: (§4)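 Substrate was 0.5 µg poly(rA)/oligo(dT) 10:1 (0.3 µM 3′-OH ends) with 10 µM [³H]dTTP, at 37 °C. Acid-precipitable radioactivity was counted on GF/C filters after TCA washes.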

[14] = test system: Mammalian orthoreovirus 1; experiment: Antiviral activity against Reovirus 1 in african green monkey Vero cells assessed as protection against virus-induced cytopathicity; format: functional, organism-based; conditions: Mammalian orthoreovirus 1, Vero; in short: as §3
[15] = test system: CCRF-CEM; experiment: Antiproliferative activity against human CEM cells after 3 days; format: cell-based; conditions: 72 h; in short: as §2
[16] = test system: Human immunodeficiency virus 2; experiment: Antiviral activity against HIV2 ROD in human CEM cells assessed as protection against virus-induced cytopathicity after 4 days; format: functional, organism-based; conditions: Human immunodeficiency virus 2, ROD, CCRF-CEM, 96 h
In short: (§5)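 CEM cells (~3 × 10⁵ cells/mL) infected with ~100 CCID₅₀ per mL of HIV-1 (IIIB) or HIV-2 (ROD), then seeded into wells containing compound dilutions. After 4 days at 37 °C, syncytium (giant cell) formation was examined microscopically. EC₅₀ = concentration protecting CEM cells from HIV cytopathicity by 50%.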

[17] = test system: Felid alphaherpesvirus 1; experiment: Antiviral activity against Feline herpesvirus in feline […] cells assessed as inhibition of virus-induced cytopathicity; format: functional, organism-based
[18] = test system: Human alphaherpesvirus 1; experiment: Antiviral activity against HSV1 KOS in human HEL cells assessed as protection against virus-induced cytopathicity; format: functional, organism-based; conditions: Human alphaherpesvirus 1, KOS
[19] = target: Human immunodeficiency virus type 1 reverse transcriptase (Human immunodeficiency virus 1, UniProt Q72547, K103N); experiment: Inhibition of HIV1 reverse transcriptase p66/p51 K103N mutant; conditions: read-out: IC50; in short: as §4
[20] = Cytotoxicity against feline CRFK cells by MTS assay; format: cell-based, Felis catus; conditions: cat
[21] = test system: Punta Toro virus; experiment: Antiviral activity against Punta Toro virus in african green monkey Vero cells assessed as protection against virus-induced cytopathicity; format: functional, organism-based; in short: as §3
[22] = test system: Influenza B virus; experiment: Antiviral activity against influenza B virus in MDCK cells assessed as reduction of virus-induced cytopathicity by visual cytopathic effect scoring method; format: functional, organism-based
[23] = Cytotoxicity against MDCK cells assessed as drug level causing microscopically detectable alteration of normal cell morphology; format: cell-based, Canis lupus familiaris; conditions: dog
[24] = test system: Influenza A virus H3N2; experiment: Antiviral activity against influenza H3N2 virus in MDCK cells assessed as reduction of virus-induced cytopathicity by MTS method; format: functional, organism-based
[25] = target: Human immunodeficiency virus type 1 reverse transcriptase (Human immunodeficiency virus 1, UniProt Q72547, Y181I); experiment: Inhibition of HIV1 reverse transcriptase p66/p51 Y181I mutant; conditions: read-out: IC50; in short: as §4
[26] = Cytotoxicity against african green monkey Vero cells assessed as drug level causing microscopically detectable alteration of normal cell morphology after 3 days; format: cell-based; conditions: chlorocebus sabaeus
In short: (§6)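 Serial compound dilutions added to confluent HeLa or Vero monolayers. MCC = minimum concentration causing microscopically detectable alteration of cell morphology after 3 days of incubation.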

[27] = test system: Influenza A virus H3N2; experiment: Antiviral activity against influenza H3N2 virus in MDCK cells assessed as reduction of virus-induced cytopathicity by visual cytopathic effect scoring method; format: functional, organism-based
[28] = Cytotoxicity against human HEL cells assessed as drug level causing microscopically detectable alteration of normal cell morphology after 3 days; format: cell-based
[29] = Cytotoxicity against human HeLa cells assessed as drug level causing microscopically detectable alteration of normal cell morphology after 3 days; format: cell-based; in short: as §6
[30] = test system: Influenza A virus; experiment: Antiviral activity against influenza H1N1 virus in MDCK cells assessed as reduction of virus-induced cytopathicity by MTS method; format: functional, organism-based; conditions: Influenza A virus, H1N1, MDCK
[31] = test system: Coxsackievirus B4; experiment: Antiviral activity against Coxsackievirus B4 in human HeLa cells assessed as protection against virus-induced cytopathicity; format: functional, organism-based; conditions: Enterovirus B; in short: as §3
[32] = test system: Vaccinia virus; experiment: Antiviral activity against Vaccinia virus Lederle in human HEL cells assessed as protection against virus-induced cytopathicity; format: functional, organism-based; conditions: Orthopoxvirus vaccinia
[33] = test system: Vesicular stomatitis virus; experiment: Antiviral activity against VSV in human HeLa cells assessed as protection against virus-induced cytopathicity; format: functional, organism-based
[34] = test system: Human immunodeficiency virus 1; experiment: Antiviral activity against HIV1 3B in human CEM cells assessed as protection against virus-induced cytopathicity after 4 days; format: functional, organism-based; conditions: Human immunodeficiency virus 1, 3B, CCRF-CEM, 96 h; in short: as §5
[35] = test system: Human alphaherpesvirus 2; experiment: Antiviral activity against HSV2 G in human HEL cells assessed as protection against virus-induced cytopathicity; format: functional, organism-based; conditions: Human alphaherpesvirus 2, strain G; in short: as §3
[36] = test system: Coxsackievirus B4; experiment: Antiviral activity against Coxsackievirus B4 in african green monkey Vero cells assessed as protection against virus-induced cytopathicity; format: functional, organism-based; conditions: Enterovirus B; in short: as §3
[37] = test system: Sindbis virus; experiment: Antiviral activity against Sindbis virus in african green monkey Vero cells assessed as protection against virus-induced cytopathicity; format: functional, organism-based; in short: as §3
[38] = test system: Feline coronavirus; experiment: Antiviral activity against Feline coronavirus in feline […] cells assessed as inhibition of virus-induced cytopathicity; format: functional, organism-based; conditions: Alphacoronavirus 1
[39] = Cytotoxicity against MDCK cells by MTS assay; format: cell-based, Canis lupus familiaris; conditions: dog
[40] = test system: Influenza A virus; experiment: Antiviral activity against influenza H1N1 virus in MDCK cells assessed as reduction of virus-induced cytopathicity by visual cytopathic effect scoring method; format: functional, organism-based
[41] = test system: Influenza B virus; experiment: Antiviral activity against influenza B virus in MDCK cells assessed as reduction of virus-induced cytopathicity by MTS method; format: functional, organism-based

Cc1ccnc2c1NC(=O)c1cccnc1N2C1CC1 [NEVIRAPINE]
IC50 [1]: > 10 µM | IC50 [2]: 2.9 µM | IC50 [3]: > 10 µM | IC50 [4]: 0.06 µM | IC50 [5]: 11 µM

Cc1cc(C)cc(S(=O)(=O)c2c(C(=O)NC(C)CS(N)(=O)=O)[nH]c3ccc(Cl)cc23)c1 (stereo unspecified)
EC50 [6]: > 4 µM | EC50 [7]: > 4 µM | IC50 [8]: 15 µM | EC50 [9]: > 20 µM | IC50 [1]: > 1 µM | IC50 [10]: 8.8 µM | IC50 [11]: 0.0004 µM | EC50 [12]: > 20 µM | IC50 [13]: 0.004 µM | IC50 [2]: 0.036 µM | EC50 [14]: 20 µM | IC50 [15]: 13 µM | EC50 [16]: > 10 µM | EC50 [17]: > 4 µM | EC50 [18]: > 4 µM | IC50 [3]: > 1 µM | IC50 [19]: 0.233 µM | CC50 [20]: 11.1 µM | EC50 [21]: > 20 µM | EC50 [22]: > 4 µM | IC50 [4]: 0.002 µM | MCC [23]: 20 µM | EC50 [24]: > 4 µM | IC50 [25]: 1.94 µM | MCC at 72 h [26]: ≥ 20 µM | EC50 [27]: > 4 µM | MCC at 72 h [28]: 20 µM | MCC at 72 h [29]: 100 µM | EC50 [30]: > 4 µM | EC50 [31]: 3 µM | EC50 [32]: > 4 µM | EC50 [33]: > 20 µM | IC50 [5]: 0.39 µM | EC50 [34]: 0.0023 µM | EC50 [35]: > 4 µM | EC50 [36]: 12 µM | EC50 [37]: > 20 µM | EC50 [38]: > 4 µM | CC50 [39]: 12.2 µM | EC50 [40]: > 4 µM | EC50 [41]: > 4 µM

From ChEMBL document CHEMBL1153955, “Indolylarylsulfones bearing natural and unnatural amino acids. Discovery of potent inhibitors of HIV-1 non-nucleoside wild type and resistant mutant strains reverse transcriptase and coxsackie B4 virus” (J Med Chem, 2009)
